Rows were chosen to be rich in hits. Some 4.1% of all compounds tested hit in one or more screens of this group.
FLuc act counter = firefly luciferase counter-screen for stimulation assays. AID 1027. activation factor at 10 µM. ATPlite luciferase biochemical, luminescence, 10 min; 0 = ATP-free wells, 1 = DMSO control. 200,000 tested, under 10 active;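 active = luciferase activation factor, scaled between plate controls, of at least 2 with compound at 10 µM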
Target sequence (P08659 whole entry, looked up): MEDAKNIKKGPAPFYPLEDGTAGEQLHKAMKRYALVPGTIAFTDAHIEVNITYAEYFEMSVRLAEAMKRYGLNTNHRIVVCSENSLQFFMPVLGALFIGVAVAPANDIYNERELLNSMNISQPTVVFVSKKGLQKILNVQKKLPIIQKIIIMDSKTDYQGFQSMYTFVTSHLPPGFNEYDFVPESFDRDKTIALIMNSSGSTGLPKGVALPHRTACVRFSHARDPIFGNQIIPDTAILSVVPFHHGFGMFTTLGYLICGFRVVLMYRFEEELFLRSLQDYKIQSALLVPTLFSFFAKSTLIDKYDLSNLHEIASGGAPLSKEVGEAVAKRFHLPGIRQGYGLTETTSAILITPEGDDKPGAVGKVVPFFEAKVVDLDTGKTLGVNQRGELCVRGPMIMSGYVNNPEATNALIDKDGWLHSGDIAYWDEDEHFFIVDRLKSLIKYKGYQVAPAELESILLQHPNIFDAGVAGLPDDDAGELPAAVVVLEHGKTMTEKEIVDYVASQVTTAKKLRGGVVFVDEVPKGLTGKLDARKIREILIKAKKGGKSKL
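Material: Luciferase/luciferin reagent mix | Doses: Test compounds dosed from 2 mM stocks in 100% DMSO | Timing: 10 min incubation after luciferase reagent addition, room temperature | Measured by: Luminescence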
NF-kB neuron act = raises NF-kB expression in human neuronal cells. NF-kB reporter expression; active compounds read high. fold change at 12.5 µM. hit rate 1.6% among 190,000. AID 1239; in the data active = fold change above about 3.3
STAT1 activator = activators of IFN-gamma induced STAT1 signaling | NIH 3T3 STAT1-luciferase reporter, luminescence; 100% = IFN-gamma alone, no compound | activation (% of control), % at 5.5 µM | hit rate 2.6% among 200,000 | AID 932;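 active = activation above the screen-wide mean activation plus 3 SD, cut at about 130% in these data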;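 note: raw ratio to IFN-gamma control signal so 100% means no change and 0% no light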
FLuc inh counter = inhibits firefly luciferase, flagging false hits in luciferase inhibition screens; P08659; ATPLite firefly luciferase biochemical luminescence, 10 min; inhibition, % at 10 µM; hit rate 1.5% among 200,000; AID 1006;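 active = inhibition above about 50% when tested at 10 µM, limit read from the data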
APP 5'UTR act = activates APP 5'UTR luciferase reporter. hit rate 1% among 190,000. SH-SY5Y APP 5'UTR luciferase reporter, luminescence; zero percent = DMSO vehicle wells. AID 1276. activation, % at 2 µM;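 active = activation above a set limit, based on mean plus 3 SD of controls, cut at about 140% in these data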
The depositor's hits bear a star; . = no result given.

SMILES | FLuc act counter | NF-kB neuron act | STAT1 activator | FLuc inh counter | APP 5'UTR act
CCN(CC)C(NC(=O)c1ccccc1)C(=O)c1ccccc1 (stereo not drawn) | 1.1 | 1.2 | 108 | -7 | 45
O=C(O)CCC(=O)Nc1ccccc1C(=O)NCCc1ccccc1 | 1 | 1.8 | 135* | 1 | 27
CC(=O)n1c2c(c3ccccc31)OC(N)=C(C#N)C2c1ccc(C(C)C)cc1 (stereo not drawn) | 1.1 | 0.61 | 129* | -5 | 48
Cc1c(C=O)c2ccccn2c1C(=O)c1cccs1 | 1 | 0.99 | 100 | -1 | -13
COc1ccc2cc(Br)ccc2c1CC(=O)NC1CC(C)(C)NC(C)(C)C1 | 1 | 1.2 | 93 | 4 | -15
COc1ccc(C2CC(c3ccccc3)=NN2c2ccc(Cl)c(C(=O)O)c2)cc1 (stereo not drawn) | 0.9 | 1.1 | 113 | 7 | -15
O=[N+]([O-])c1cccc(N/N=C/c2cccc(O)c2O)c1 | 0.9 | 2.5 | 108 | 11 | -35
Nc1nc(CSCCO)nc(Nc2ccccc2)n1 | 1 | 1.2 | 105 | 0 | 3
COc1ccccc1N1CCN(CC(=O)Nc2sccc2C#N)CC1 | 1 | 0.55 | 101 | -5 | -8
NS(=O)(=O)c1ccc(N/C=C/C(=O)c2ccc(Br)cc2)cc1 | 0.9 | 1.4 | 143* | 5 | 49
COc1ccc2c(c1)CCc1c(C(=O)NCC(C)C)noc1-2 | 0.5 | 6.3* | 122 | 49 | 178*
Oc1ccccc1-c1csc(-c2ccccc2)n1 | 0.7 | 1.2 | 131* | 34 | 116
O=C(C[n+]1ccc(C(=O)N/N=C/c2ccc(Cl)cc2Cl)cc1)c1ccccc1 | 1 | 1.2 | 99 | -1 | -13
Cn1c(N/N=C/c2c[nH]c3ccccc23)nc2ccccc21 | 0.6 | 2.2 | 120 | 38 | 81
CCOC(=O)c1cnc2ccc(C(=O)OC)cc2c1Nc1cccc(C(=O)O)c1 | 1 | 1.2 | 102 | -3 | -10
CN1C2C=C3C(C#N)=C(N)C(C#N)(C#N)[C@H](c4c(F)cccc4F)[C@H]3C1CC2 (stereo partly drawn) | 1 | 1.3 | 100 | -4 | -47
Cc1ccc(/C=C/C2=NN(C)C(=O)CC2)cc1 | 0.2 | 4.5* | 123 | 78* | 153*
O=C(NC12CC3CC(CC(C3)C1)C2)c1ccc(-c2ccc(Cl)cc2)o1 | 0.8 | 0.76 | 130* | 22 | 55
CCCOc1ccc(-c2nnc(-c3ccncc3)o2)cc1 | 0.9 | 3.7* | 126 | 7 | 124
O=C1NCC(COc2ccc(Cl)cc2)O1 (stereo not drawn) | 1 | 1 | 94 | -2 | -3
Clc1nc2ccccc2cc1-c1nnn(-c2ccccc2)n1 | 0.8 | 5* | 133* | 20 | 112
C/C(O)=C\c1nc2ccccc2oc1=O | 1 | 3.6* | 96 | -5 | -1
N/C(=N\OC(=O)c1ccccc1Cl)c1ccccn1 | 0.1 | 0.88 | 31 | 93* | 123
O=c1cc(N2CCN(Cc3ccccc3)CC2)[nH]c(=O)n1-c1ccc(Br)cc1 | 1 | 0.97 | 101 | -1 | -9
CCCC(C)NC(=O)COC(=O)c1cc(Br)c(Br)s1 (stereo not drawn) | 1 | 0.93 | 103 | -3 | -16
SMILES | FLuc act counter | NF-kB neuron act | STAT1 activator | FLuc inh counter | APP 5'UTR act
COc1cccc(NC(=O)c2cccc(OC)c2OC)c1 | 0.7 | 2.7 | 136* | 27 | 57
COc1ccc(-c2[nH]ncc2-c2ccc3c(c2)OCCO3)c(O)c1 | 1.1 | 0.55 | 83 | -7 | -20
Cc1cccc(C(=O)NC(=S)N2CCc3ccccc3C2)c1 | 1 | 1.1 | 96 | -3 | 4
N#C/C(=C/c1ccc(N2CCOCC2)o1)c1nc2ccccc2[nH]1 | 0.2 | 2.8 | 149* | 82* | 158*
COc1ccc(-c2nnc(-c3ccc(N)cc3)o2)cc1 | 0.3 | 5.7* | 140* | 68* | 79
COc1ccc(OCc2cccc(C(=O)O)c2)cc1 | 0.2 | 8.6* | . | 83* | .
CCOc1cc(-c2nc(-c3ccccc3OC)no2)cc(OCC)c1OCC | 1.1 | 0.82 | 97 | -8 | 30
C=CCNC(=O)/C(C#N)=C/c1ccc(OS(=O)(=O)c2ccc(C)cc2)c(OC)c1 | 1.1 | 1.2 | 98 | -8 | 14
CN(C)c1ccc(/C=N/O)cc1 | 0.9 | 1.3 | 105 | 10 | 3
O=C(/C=C/c1ccccc1)NC1CCSC1=O (stereo not drawn) | 0.9 | 1.8 | 110 | 9 | 9
Cc1c(C(=O)NN2CCOCC2)oc2c1ccc1ccccc12 | 1.1 | 0.99 | 103 | -7 | -7
CC12CN(C(=S)Nc3ccccc3)CC(C)(CN(C(=S)Nc3ccccc3)C1)C2=O | 1 | 1 | 102 | -1 | 9
O=C(/C=C/Nc1ccc(Br)cc1F)c1ccco1 | 0 | 4.7* | 25 | 97* | 135
CCC(=O)Oc1ccc(-c2cnc3ccccc3n2)cc1 | 0.4 | 6.8* | 142* | 64* | 175*
Cc1ccc(-c2csc(NC(=O)C3=COCCO3)n2)cc1 | 1 | 2.2 | 136* | 3 | 73
Cc1cc(C(=O)CSc2ccc3c(c2)OCCO3)c(C)n1C1CC1 | 0.9 | 2.5 | 133* | 13 | 56
Cc1cc(C)n(-c2ccc(C(=O)OCC(=O)NCc3ccc(F)cc3)cc2)n1 | 0.6 | 0.9 | 107 | 42 | 8
c1ccc(-c2noc(-c3cccc4ccccc34)n2)cc1 | 0.8 | 6.1* | 142* | 19 | 100
O=C(O)C/C(=C\c1ccc(Cl)cc1)c1nc2ccccc2o1 | 1 | 0.82 | 112 | -5 | 2
O=C(/C=C/c1ccc([N+](=O)[O-])cc1)Nc1ncc([N+](=O)[O-])s1 | 0.4 | 1.4 | 147* | 61* | 221*
COCCOc1cc(-n2cccc2)c(Cl)cc1Cl | 1 | 1.7 | 105 | -3 | 2
Cc1csc(NC(=O)c2cccs2)n1 | 0.9 | 2.5 | 122 | 10 | 49
Cc1ccc(/C=N\Nc2nc3ccc(Cl)cc3[nH]2)o1 | 0.7 | 3.7* | 136* | 26 | 73
O=C(N/N=C1\CCc2ccccc21)c1ccncc1 | 0.9 | 1.3 | 130* | 13 | 55
COc1cc(-c2nc(CN(C)C(C)c3ccncn3)c(C)o2)ccc1F (stereo not drawn) | 1 | . | 101 | 0 | -7
SMILES | FLuc act counter | NF-kB neuron act | STAT1 activator | FLuc inh counter | APP 5'UTR act
Cc1cc(/C=N/NC(=O)c2ccccc2F)c(C)n1-c1ccccc1 | 0.2 | 3.1 | 131* | 75* | 96
CCN(CC)C(=S)SCC(=O)c1ccccc1 | 0.9 | 1.2 | 130* | 6 | 51
Cc1ccccc1-c1nc2cc(N)ccc2o1 | 0.4 | 4* | 141* | 55* | 63
CN(c1ccc([N+](=O)[O-])cc1/C=N/NC(=O)COc1ccccc1)C1CCCCC1 | 1.1 | 0.78 | 109 | -8 | 13
CCc1cc2cc3c(cc2nc1SCC(=O)Nc1nnc(C)s1)OCCO3 | 1 | 0.94 | 100 | -2 | 0
C=CCOc1ccc(C(=O)NC2CCCCC2)cc1 | 0.8 | 2.1 | 132* | 24 | 23
O=C(CSc1nccn1-c1ncc(C(F)(F)F)cc1Cl)c1ccc(Cl)cc1 | 1 | 0.67 | 133* | -1 | -12

Compound activity: PubChem BioAssay, several laboratories
